Inconclusive results are not listed.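 Rule for the calls, unless noted: active = viability increase at or above a cutoff of the median across tested compounds plus 3 SD (cut at about 8.5% in these data, passing the limit was not always enough); inconclusive = some gains above the cutoff, reason not given; inactive = the rest.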
Key:
[1] = S. cerevisiae growth inhibition in permissive medium (OD615), pilot counter-assay for S. cerevisiae lifespan shortening project, permissive growth control (AID 705;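 active = growth inhibition above 25% in both replicates, a cutoff set 3 SD above the mean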); details: OD615, 24 h, at 10 µM, stronger effect = higher value
How it was run: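 System: Engineered DeaD yeast | Buffer or medium: SC raffinose/galactose permissive medium | Incubation: Cells pre-grown 4 h, then 24 h compound exposure, 30 °C humidified | Measured by: Absorbance (optical density) at 615 nm | Read-out: Reduction in yeast growth (OD615)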

[2] = S. cerevisiae growth inhibition in restrictive medium, OD615, pilot screen, restrictive growth control, yeast lifespan reduction project (AID 706;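 active = growth inhibition above a set limit, 3 SD over mean compound inhibition, in both replicates, cut at about 43% in these data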;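 note: modified DeaD lifespan yeast strain shifted to restrictive glucose medium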); details: OD615, 48 h, at 10 µM, stronger effect = higher value
How it was run: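 Material: modified S. cerevisiae; Medium: glucose-based CSMM-D restrictive medium; Compound dosing: one concentration, 10 µM final, 0.25% DMSO; Incubation: 48 h compound exposure at 30 °C; Measured by: OD615.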

[3] = doxorubicin toxicity protection in MRP-1 cells – H69AR cells, CellTiter-Glo, duplicate, MRP-1 activator project, pilot screen (AID 807); details: H69AR viability with doxorubicin, CellTiter-Glo luminescence; at 10 µM; stronger effect = higher value;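 note: compound pretreatment 18-22 h then 72 h combined with doxorubicin; 0% = doxorubicin alone and 100% = vehicle without doxorubicin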
[4] = viability of HCT116 without oncogenic beta-catenin – human colon tumor cells, pilot screen (AID 823;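 active = cell viability at or below a set limit in both duplicate runs, the limit being the all-compound median minus 4 SD, cut at about 23% in these data, passing the limit was not always enough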;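 note: 0% = wells killed by 20 µM Hyamine and 100% = untreated DMSO cell wells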); details: HCT116 beta-catenin knockout viability, CellTiter-Glo, 60 h; at 10 µM; stronger effect = lower value
[5] = viability of PTEN-null HCT116 cells – cell-based, HCT116 clonal line, CellTiter-Glo, pilot screen (AID 824;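 active = viability at or below 27.92% in each of two runs, the all-compound median minus 4 SD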;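 note: 0% = 20 µM Hyamine control and 100% = vehicle cell control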); details: HCT116 PTEN-deleted viability, 60 h, at 10 µM, stronger effect = lower value
[6] = RAM pathway blockade in budding yeast – dse1pr::URA3 reporter, 5-FOA selection, pilot screen (AID 869;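 active = inhibition over a set limit, the all-compound mean plus 3 SD, in both replicate runs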;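 note: 0% = DMSO wells with no growth and 100% = 10 µM 1-NA-PP1 with full growth; RAM network block rescues cells from 5-FOA so hits raise OD615 growth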); details: S. cerevisiae dse1pr::URA3 5-FOA growth, OD615, 2 d; at 10 µM; stronger effect = higher value; strain carries analog-sensitive mutant Cbk1 kinase
[7] = RAM signaling pathway blockade in yeast – S. cerevisiae, Pdr1DBD-CYC8 efflux-inhibited sensitized strain, primary screen (AID 1298;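 active = RAM network inhibition above 8.4% in each of two replicates, 3 SD over the compound average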;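 note: 0% = DMSO untreated cells without growth and 100% = 10 µM 1-NA-PP1 full growth; higher means more yeast growth rescued from 5-FOA killing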); details: S. cerevisiae cbk1-as DSE1-URA3 strain, 5-FOA growth OD615, 2 d; at 50 µM; stronger effect = higher value

Cc1c(Br)cc(C(=O)N2CCCC2)c(C)c1C
inactive: growth inhibition [1] -12.7% | growth inhibition [2] -11.1% | viability increase [3] -2.86% | viability [4] 102% | viability [5] 98.9% | inhibition [6] 0.205% | RAM network inhibition [7] 3.08%

COCc1cc(C)nc(SCC(=O)Nc2cccc3cccnc23)c1C#N
inactive: growth inhibition [1] -15.3% | growth inhibition [2] -12.6% | viability increase [3] -1.44% | viability [4] 88.1% | viability [5] 86.4% | inhibition [6] 1.2% | RAM network inhibition [7] 8.57%

COc1cc(/C=N/n2cnnc2)ccc1OCCOc1ccccc1
inactive: growth inhibition [1] 0.295% | growth inhibition [2] 1.02% | viability increase [3] -3.68% | viability [4] 104% | viability [5] 91.8% | inhibition [6] 3.07% | RAM network inhibition [7] 5.62%

Cc1cccc(OCC(=O)Nc2ccc3c(c2)OCO3)c1C
inactive: growth inhibition [1] -5.98% | growth inhibition [2] -2.99% | viability increase [3] -0.26% | viability [4] 103% | viability [5] 103% | inhibition [6] 1.77% | RAM network inhibition [7] 7.79%

CCOc1ccc(-n2c(Cc3cc(=O)[nH]c(=O)[nH]3)nnc2SCC(=O)NC2CCCC2)cc1
inactive: growth inhibition [1] -1.49% | growth inhibition [2] 4.62% | viability increase [3] -0.16% | viability [4] 101% | viability [5] 100% | inhibition [6] -1.29% | RAM network inhibition [7] -0.37%

COc1cc(C(=O)NCC(c2cccnc2)N2CCN(c3ccccc3)CC2)cc(OC)c1OC (stereo not drawn)
inactive: growth inhibition [1] -6.31% | growth inhibition [2] -10.5% | viability increase [3] -4.26% | viability [4] 98.4% | viability [5] 92.5% | inhibition [6] 2.09% | RAM network inhibition [7] 2.64%

Cc1cccc(Nc2ncnc3nc[nH]c23)c1
inactive: growth inhibition [1] 3.02% | growth inhibition [2] 32.5% | viability increase [3] -1.96% | viability [4] 101% | viability [5] 97.6% | inhibition [6] 2.31% | RAM network inhibition [7] 3.11%

COC(=O)CSC1=C(C#N)C(c2cccc(OC)c2)CC(=O)N1 (stereo not drawn)
inactive: growth inhibition [1] -12.2% | growth inhibition [2] -5.83% | viability increase [3] -3.93% | viability [4] 89.1% | viability [5] 90.3% | inhibition [6] 0.41% | RAM network inhibition [7] -1.62%

CC(C)OC(=O)c1nnc(Cc2ccc(F)cc2)o1
inactive: growth inhibition [1] 4.28% | growth inhibition [2] 8.2% | viability increase [3] 2.12% | viability [4] 113% | viability [5] 107% | inhibition [6] 0.82% | RAM network inhibition [7] 7.85%

COc1ccc(NC2=C(C)C(=O)CC2)cc1
inactive: growth inhibition [1] 7.55% | growth inhibition [2] -3.12% | viability increase [3] -4.82% | viability [4] 65.9% | viability [5] 69.5% | inhibition [6] 0.505% | RAM network inhibition [7] 1.49%

O=C(CCCC(=O)n1cnc2ccccc21)n1cnc2ccccc21
inactive: growth inhibition [1] -3.46% | growth inhibition [2] 4.09% | viability increase [3] -1.98% | viability [4] 96.2% | viability [5] 92.9% | inhibition [6] 1.08% | RAM network inhibition [7] 0.98%

CC(=NCCN1CCOCC1)C1=C(O)c2ccccc2C1=O
inactive: growth inhibition [1] -5.16% | growth inhibition [2] -12.6% | viability increase [3] -1.7% | viability [4] 103% | viability [5] 100% | inhibition [6] 1.3% | RAM network inhibition [7] -0.73%

Cc1cccc(-n2ncc3c(Nc4ccc(F)cc4)ncnc32)c1
inactive: growth inhibition [1] -11.3% | growth inhibition [2] -5.18% | viability increase [3] 2.21% | viability [4] 106% | viability [5] 95.4% | inhibition [6] 3.18% | RAM network inhibition [7] 1.56%

COc1ccc(S(=O)(=O)N2CCC(C(=O)N3CCc4ccccc4C3)CC2)cc1OC
inactive: growth inhibition [1] 1.07% | growth inhibition [2] 1.26% | viability increase [3] -2.24% | viability [4] 89.4% | viability [5] 87.6% | inhibition [6] -0.455% | RAM network inhibition [7] 5.37%

CC(C)C(=O)Nc1ccc(Nc2ccccc2)cc1
inactive: growth inhibition [1] -3.29% | growth inhibition [2] -8.34% | viability increase [3] 0.79% | viability [4] 105% | viability [5] 104% | inhibition [6] 0.87% | RAM network inhibition [7] 2.52%

CC1CC(NC(=O)CCn2c(=O)oc3ccccc32)CC(C)(C)C1 (stereo not drawn)
inactive: growth inhibition [1] 1.98% | growth inhibition [2] -2.1% | viability increase [3] -1.55% | viability [4] 97.1% | viability [5] 102% | inhibition [6] 1.02% | RAM network inhibition [7] 4.18%

O=C(NC12CC3CC(CC(C3)C1)C2)c1cccnc1
inactive: growth inhibition [1] -3.12% | growth inhibition [2] 15.7% | viability increase [3] -0.51% | viability [4] 104% | viability [5] 97.7% | inhibition [6] 2.61% | RAM network inhibition [7] 3.7%

Cn1c(NC(=O)CC(C)(C)C)cc(=O)n(C)c1=O
inactive: growth inhibition [1] -2.31% | growth inhibition [2] -7.82% | viability increase [3] -0.07% | viability [4] 104% | viability [5] 105% | inhibition [6] 3.15% | RAM network inhibition [7] -1.17%

CCN1CCN(Cc2ccc(NC(=O)Nc3ccccc3OC)cc2)CC1
inactive: growth inhibition [1] -1.11% | growth inhibition [2] 4.37% | viability increase [3] 0.28% | viability [4] 108% | viability [5] 105% | inhibition [6] 0.235% | RAM network inhibition [7] 2.68%

COc1ccc(C(=O)O)cc1Nc1cc(C)nc2ncnn12
inactive: growth inhibition [1] 1.95% | growth inhibition [2] -2.37% | viability increase [3] -1.14% | viability [4] 103% | viability [5] 93% | inhibition [6] 0.015% | RAM network inhibition [7] 0.94%

COc1ccccc1NC(=O)c1cccc(S(=O)(=O)N2CCOCC2)c1
inactive: growth inhibition [1] 7.87% | growth inhibition [2] 0.14% | viability increase [3] -0.79% | viability [4] 103% | viability [5] 96.7% | inhibition [6] 2.99% | RAM network inhibition [7] 0.68%

COc1ccc(N2CCN(CCCNS(=O)(=O)c3ccc4c(c3)oc(=O)n4C)CC2)cc1
inactive: growth inhibition [1] -8.8% | growth inhibition [2] 2.4% | viability increase [3] 0.06% | viability [4] 94.3% | viability [5] 97.4% | inhibition [6] 1.25% | RAM network inhibition [7] 6.05%

CCSCCOC(=O)C1=C(C)N(C)C(=O)NC1c1cc(OC)ccc1OC (stereo not drawn)
inactive: growth inhibition [1] 0.26% | growth inhibition [2] -2.77% | viability increase [3] 1.05% | viability [4] 94.2% | viability [5] 93.8% | inhibition [6] 0.645% | RAM network inhibition [7] 2.69%

O=C(COc1ccc(Cl)cc1)OCC(=O)N1CCCC1
inactive: growth inhibition [1] -6.8% | growth inhibition [2] -26.8% | viability increase [3] -2.32% | viability [4] 94.5% | viability [5] 95.3% | inhibition [6] 1.44% | RAM network inhibition [7] 3.51%
